# Compound activity: PubChem BioAssay, Sanford-Burnham Center for Chemical Genomics
# Scp-1 inhibitor: blocks human Scp-1 phosphatase activity. Q9GZU7. Recombinant Scp1, phosphopeptide, malachite green phosphate absorbance. inhibition, % at 20 µM. actives 0.88% (n = 340,000). AID 493091;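 active = inhibition above about 50% at 20 µM, limit read from the data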;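 also: plate controls were DMSO wells with enzyme for no effect and wells lacking enzyme for full effect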
#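 Test system – truncated SCP-1 phosphatase (76-261aa) · Reagent – Phosphorylated 17-residue peptide substrate · Incubation – 45 min room-temperature reaction, 5 min colour, 30 min stabiliser · Detection – colorimetric phosphate reagent with accelerator and stabiliser, absorbance at 630 nm · Measure – % inhibition at 20 µM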
# LMPTP inh: blocks human LMPTP phosphatase; recombinant LMPTP-A, OMFP fluorogenic substrate, fluorescence intensity; inhibition, % at 20 µM; actives 0.22% (n = 360,000);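 active = compounds that cut the enzyme signal by at least half of the control window in the single-dose screen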;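 also: plate controls were DMSO wells with enzyme plus substrate for no effect and substrate without enzyme for full effect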
#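 Test system – LMPTP-A enzyme · Amount – LMPTP-A at 0.625 nM final in the reaction · Buffer or medium – Bis-Tris pH 6.0, DTT, detergent · Reagent – OMFP 400 µM · Doses – single 20 µM dose · Schedule – reaction 50 min, room temperature, dark · Detection – fluorescence intensity of OMFP turnover product · Evaluation – percent inhibition versus substrate-only and uninhibited controls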
# STEP block: blocks human striatal-enriched tyrosine phosphatase; recombinant STEP, OMFP fluorogenic substrate, fluorescence; inhibition, % at 20 µM; actives 0.25% (n = 360,000); AID 588621;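 active = inhibition at 20 µM, scaled per plate between control wells, above about 37%, limit read from the data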;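 also: 0% = DMSO with enzyme and substrate and 100% = substrate only without enzyme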
# Target sequence (P54829 whole entry, looked up): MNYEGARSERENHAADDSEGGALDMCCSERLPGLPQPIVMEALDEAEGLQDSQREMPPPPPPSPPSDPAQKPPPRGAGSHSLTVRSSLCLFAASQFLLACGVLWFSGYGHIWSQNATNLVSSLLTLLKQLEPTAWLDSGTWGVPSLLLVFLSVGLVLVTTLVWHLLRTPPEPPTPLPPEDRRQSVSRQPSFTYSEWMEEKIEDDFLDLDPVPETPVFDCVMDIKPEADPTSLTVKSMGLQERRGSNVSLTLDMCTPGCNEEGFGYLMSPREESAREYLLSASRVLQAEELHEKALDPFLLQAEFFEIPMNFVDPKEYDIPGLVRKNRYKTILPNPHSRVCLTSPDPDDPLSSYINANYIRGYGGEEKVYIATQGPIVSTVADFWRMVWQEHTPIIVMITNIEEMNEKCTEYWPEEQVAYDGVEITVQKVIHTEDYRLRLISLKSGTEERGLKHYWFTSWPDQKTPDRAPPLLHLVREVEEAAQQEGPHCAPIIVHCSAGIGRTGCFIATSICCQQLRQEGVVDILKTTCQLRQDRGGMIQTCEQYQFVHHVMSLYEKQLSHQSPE
#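 Measure: Control-normalized % inhibition with plate pattern correction | Test system: STEP phosphatase, cell-free reaction | Medium: pH 6.0 Bis-Tris with DTT and Tween 20 | Technique: Fluorescence, 480/540 nm | Times: Reaction 20 min, ambient temperature | Doses: Single compound dose of 20 µM, 1% DMSO final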
# DNMT1 inh: inhibitors of human DNMT1 | P26358 | DNMT1 molecular beacon, Hinp1I cleavage, fluorescence | inhibition (reported as % activation of signal), % at 10 µM | actives 0.83% (n = 360,000); in the data active = inhibition above about 50%
# SUMO1-SIM PPI: SUMO1-SIM interaction modulation | P63165 | SUMO1 binding to a labelled peptide, TR-FRET, 1 h | inhibition, % at 20 µM | actives 0.33% (n = 360,000) | AID 602429; in the data active = inhibition above about 37%
# DNMT1 inh conf: confirmation of human DNMT1 inhibitors; shares compounds with DNMT1 inh; DNMT1 molecular beacon HinP1I cleavage, fluorescence; inhibition, % at 10 µM; actives 8% (n = 2,300); AID 602385;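 active = average inhibition of at least 30% in the single-concentration confirmation test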
# DNMT1 interf: beacon fluorescence artifact counter-screen. shares compounds with DNMT1 inh. DNMT1 molecular beacon spectral interference counterscreen, fluorescence 485/520. activation (fluorescence interference), % at 10 µM. AID 602387. actives 1% (n = 2,300);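 active = activation of at least 30% at 10 µM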;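 also: DNMT1 catalytic domain with a HinP1I cleavage step and a FAM/dabcyl DNA beacon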
# * marks the source's active call; other numbers are inactive results; x = no result shown. Most compounds without a hit are left out; they make up all but 1.8% or so of the library.
SMILES,Scp-1 inhibitor,LMPTP inh,STEP block,DNMT1 inh,SUMO1-SIM PPI,DNMT1 inh conf,DNMT1 interf
C=CCn1c(SCC(=O)NC2CCCC2)nc2ccccc21,x,2,-2,70*,3,3,3
C#Cc1ccc([C@@H]2C=C(C(=O)NCc3ccccc3)O[C@H](OCc3ccc(CO)cc3)C2)cc1,-6,3,-1,-10,-1,x,x
COc1ccc(C(=O)Nc2ccc(C)cn2)c(OC)c1,-9,-1,1,74*,7,1,3
Cc1nnc(NC(=O)c2cc(-c3ccco3)nc3ccccc23)s1,x,27,21,96*,25,18,1
O=C(O)CN1CCN(CC(=O)O)CCN(CC(=O)O)CCN(CC(=O)O)CC1,-11,-1,-3,3,16,x,x
Cc1ccc(-c2nnn(CC(=O)Nc3ccc4nn(-c5ccccc5)nc4c3)n2)o1,-2,0,-5,50*,10,0,0
Cc1ccc(Cl)cc1N1C(=O)CC(Sc2ccccc2N)C1=O (configuration not stated),x,-1,-3,21,6,x,x
CNc1ccc([N+](=O)[O-])cc1-c1nc2ccccc2[nH]c1=O,15,4,4,51*,6,1,-5
O=C(Nc1ccc(Oc2ccccc2)cc1)c1csc(COCCO)n1,x,0,0,64*,5,1,3
CC1(C)CC(NC(=O)c2ccccc2)CC(C)(C)N1,0,0,0,101*,3,-1,1
COc1ccc(C(=O)NC(=S)Nc2nnn(C)n2)cc1,-14,0,-3,86*,1,4,7
COc1cccc(OC)c1OC(=O)C1CC(=O)N(c2ccc3c(c2)OCCO3)C1 (configuration not stated),47,3,6,53*,31,2,0
OC1CCCN(Cc2ccc3ccc4cccc5ccc2c3c45)C1 (configuration not stated),0,0,0,65*,-22,1,0
CCNc1ccc(Br)cc(C(=O)/C=C/c2ccccc2Cl)c1=O,-10,26,9,77*,19,8,8
CCCC1(c2ccccc2)NC(=O)N(CC(=O)Nc2ccccc2C(F)(F)F)C1=O (configuration not stated),-6,0,-2,1,6,x,x
CCCCOCCCNC(=O)C[C@@H]1C[C@@]2(C(=O)OC)CC(C)(C)CC=C2N(Cc2ccco2)C1=O,x,0,x,x,10,x,x
Cc1cc2nc(-c3ccc(NC(=O)C(C)C)cc3)oc2cc1C,-7,0,-4,63*,-1,4,1
Cc1ccc(NC(=O)CCSCCC(=O)Nc2ccc(C)c(C)c2)cc1C,-6,1,2,-1,-1,x,x
O=C(Nc1cccc2nsnc12)c1ccc2c(c1)OCO2,-4,1,-2,-3,-20,x,x
COc1ccc(CC(=O)Nc2cc(S(=O)(=O)Nc3ccc(OC)cc3)ccc2OC)cc1,-7,1,-1,-9,2,x,x
CC(C)[C@H](NC(=O)[C@H](Cc1ccccc1)n1c(=O)[nH]c2ccccc2c1=O)C(=O)N1CCC[C@@H]1C(=O)O,1,1,2,82*,3,-1,2
CN(C)S(=O)(=O)c1cccc(NC(=O)c2cccc(S(=O)(=O)N3CCCCC3)c2)c1,-3,-2,0,-4,2,x,x
COc1ccc2cc3c(N)nn(C(=O)Cc4ccc(Cl)cc4)c3nc2c1,-3,1,1,69*,3,0,1
N#Cc1ccc(C23OCCN2CCn2nc4ccccc4c23)cc1 (configuration not stated),-5,-1,-4,0,-1,x,x
Cc1nn(C)cc1CN(C)C(=O)c1cc(COc2ccc(F)cc2F)on1,0,-1,-1,0,3,x,x
SMILES,Scp-1 inhibitor,LMPTP inh,STEP block,DNMT1 inh,SUMO1-SIM PPI,DNMT1 inh conf,DNMT1 interf
O=C(COC(=O)COc1ccc(Cl)cc1Cl)NC1CCCC1,-3,0,0,-1,2,x,x
COc1ccc(NC(=O)c2noc3c2CCC3)cc1,83*,7,7,108*,12,5,0
O=Nc1ccc(NOC(=O)c2ccccc2Br)cc1,-3,3,-2,13,-11,x,x
Cc1cc(C)cc(-n2nnnc2SCC(=O)N2CCOCC2)c1,1,0,1,79*,4,0,4
O=C(CSc1nc2ccccc2c(=O)n1-c1ccccc1)N1CCc2ccccc21,3,1,6,53*,3,-2,-10
Cc1ccc(S(=O)(=O)N(C)c2ccc(C(=O)N(C)Cc3nc4ccccc4c(=O)[nH]3)cc2)cc1,-3,1,-1,1,1,x,x
O=C(COC(=O)c1cc([N+](=O)[O-])ccc1NCCO)c1ccc(Cl)cc1,-3,1,-1,-2,-16,x,x
Cc1cc(NC(=O)c2cc(C3CC3)on2)no1,-1,0,0,56*,4,1,-1
Cc1noc(C)c1CCC(=O)NC1CCCN(Cc2ccc(CC(C)C)cc2)C1 (configuration not stated),-3,0,-2,53*,1,1,0
COc1ccc(/C=N/Nc2cc(N3CCCC3)nc(N3CCCC3)n2)cc1,-4,23,7,58*,3,1,-10
COCCN1C[C@@H](CO)O[C@@H](n2cnc3c(N4CCN(c5ccccc5)CC4)ncnc32)C1,x,0,0,3,-2,x,x
O=C(O)C1Oc2cc3ccccc3cc2O1,50,23,16,55*,4,5,4
Cc1ccccc1NC(=O)CN1CCN(Cc2ccccc2)CC1,-4,-1,-4,79*,6,1,5
NC1=C(Cl)C(=O)c2ccccc2C1=O,-2,2,1,-7,-49,x,x
N#Cc1c(SCC(=O)Nc2nncs2)sc2c(O)cc(=O)[nH]c12,81*,4,38,71*,32,3,-1
Cc1ccc(CN2C(=O)N/C(=C\c3ccc(-c4ccc(C(=O)O)cc4C)o3)C2=O)cc1,71*,4,10,126*,21,10,-3
CC1(C(=O)NS(=O)(=O)c2ccccc2)CCN1C(=O)CC1CCCC1 (configuration not stated),x,-1,2,6,0,x,x
